Experiment [1] concerns the target Ionotropic glutamate receptor NMDA 1/2D (Rattus norvegicus, UniProt P35439+Q62645). Description: Antagonist activity at rat recombinant NR1-NR2D receptor expressed in Xenopus oocytes at holding potential of -40mV by two-electrode voltage-clamp electrophysiology. In kind it is functional, cell-based, Oocyte. A digest of the protocol: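 Oocytes expressing rat NR1-1a with NR2A, NR2B, NR2C or NR2D, clamped at −40 mV in Ba2+/HEPES recording solution pH 7.4, 23°C. Current evoked by 100 μM glutamate plus 30 μM glycine. Final DMSO 0.05-0.5%, 5-7 inhibitor concentrations, ≥4 oocytes each. IC50 from Hill fit of normalized mean composite data. Some NR2A oocytes given BAPTA-AM or K-BAPTA.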
Background: Two-electrode voltage clamp holds a large cell at a set potential and records current.

For experiment [2], the target named is Glutamate NMDA receptor; Grin1/Grin2c (Rattus norvegicus, UniProt P35439+Q00961). Kind of experiment: Antagonist activity at rat recombinant NR1-NR2C receptor expressed in Xenopus oocytes at holding potential of -40mV by two-electrode voltage-clamp electrophysiology. Format: functional, cell-based, Oocyte. A digest of the protocol:
(§1)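 Oocytes expressing rat NR1-1a with NR2A, NR2B, NR2C or NR2D, clamped at −40 mV in Ba2+/HEPES recording solution pH 7.4, 23°C. Current evoked by 100 μM glutamate plus 30 μM glycine. Final DMSO 0.05-0.5%, 5-7 inhibitor concentrations, ≥4 oocytes each. IC50 from Hill fit of normalized mean composite data. […] Some NR2A oocytes given BAPTA-AM or K-BAPTA.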

The species named for experiment [3] is Rattus norvegicus. Kind of experiment: Selectivity ratio of IC50 for rat recombinant GLuR1 to IC50 for rat recombinant NR1-NR2D receptor. A digest of the protocol: (§2)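 Ratio of fitted IC50 values, either NR2A/NR2D or GluR1/NR2D, from two-electrode voltage-clamp Hill fits in oocytes. Where noted, calculated from IC50 values rounded to the nearest μM.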
The next experiment addresses Glutamate receptor 1 (Rattus norvegicus, UniProt P19490). Description: Antagonist activity at rat recombinant GLuR1 expressed in Xenopus oocytes assessed as inhibition of glutamate-induced current by two-electrode voltage-clamp electrophysiology. In kind it is functional, cell-based, Oocyte. The procedure, abridged: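 Two-electrode voltage clamp at −40 mV on Xenopus oocytes expressing rat GluR1, perfused with 90 NaCl, 1.0 KCl, 0.5 BaCl2, 0.005 EDTA, 10 HEPES (mM), pH 7.4, 23°C; activated by 100 μM glutamate. From 20 mM DMSO stocks, 5-7 concentrations, ≥4 oocytes each. Hill fit to mean composite curves normalized to control, minimum usually fixed at 0. Response >75% at 100 μM reported as >300 μM.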

The species entered for experiment [4] is Rattus norvegicus. Description: Selectivity ratio of IC50 for rat recombinant NR1-NR2A receptor to IC50 for rat recombinant NR1-NR2D receptor. A digest of the protocol:
as §2

The target of experiment [5] is Glutamate NMDA receptor; Grin1/Grin2a (Rattus norvegicus, UniProt P35439+Q00959). Description: Antagonist activity at rat recombinant NR1-NR2A receptor expressed in Xenopus oocytes at holding potential of -40mV by two-electrode voltage-clamp electrophysiology. Format: functional, cell-based, Oocyte. To be noted: read-out: IC50. A digest of the protocol:
as §1

Experiment [6] addresses Glutamate NMDA receptor; Grin1/Grin2b (Rattus norvegicus, UniProt P35439+Q00960). Description: Antagonist activity at rat recombinant NR1-NR2B receptor expressed in Xenopus oocytes at holding potential of -40mV by two-electrode voltage-clamp electrophysiology. In kind it is functional, cell-based, Oocyte. To be noted: read-out: IC50. The procedure, abridged: as §1

Chain of Glutamate NMDA receptor; Grin1/Grin2c (Q00961 whole entry, other chains not shown): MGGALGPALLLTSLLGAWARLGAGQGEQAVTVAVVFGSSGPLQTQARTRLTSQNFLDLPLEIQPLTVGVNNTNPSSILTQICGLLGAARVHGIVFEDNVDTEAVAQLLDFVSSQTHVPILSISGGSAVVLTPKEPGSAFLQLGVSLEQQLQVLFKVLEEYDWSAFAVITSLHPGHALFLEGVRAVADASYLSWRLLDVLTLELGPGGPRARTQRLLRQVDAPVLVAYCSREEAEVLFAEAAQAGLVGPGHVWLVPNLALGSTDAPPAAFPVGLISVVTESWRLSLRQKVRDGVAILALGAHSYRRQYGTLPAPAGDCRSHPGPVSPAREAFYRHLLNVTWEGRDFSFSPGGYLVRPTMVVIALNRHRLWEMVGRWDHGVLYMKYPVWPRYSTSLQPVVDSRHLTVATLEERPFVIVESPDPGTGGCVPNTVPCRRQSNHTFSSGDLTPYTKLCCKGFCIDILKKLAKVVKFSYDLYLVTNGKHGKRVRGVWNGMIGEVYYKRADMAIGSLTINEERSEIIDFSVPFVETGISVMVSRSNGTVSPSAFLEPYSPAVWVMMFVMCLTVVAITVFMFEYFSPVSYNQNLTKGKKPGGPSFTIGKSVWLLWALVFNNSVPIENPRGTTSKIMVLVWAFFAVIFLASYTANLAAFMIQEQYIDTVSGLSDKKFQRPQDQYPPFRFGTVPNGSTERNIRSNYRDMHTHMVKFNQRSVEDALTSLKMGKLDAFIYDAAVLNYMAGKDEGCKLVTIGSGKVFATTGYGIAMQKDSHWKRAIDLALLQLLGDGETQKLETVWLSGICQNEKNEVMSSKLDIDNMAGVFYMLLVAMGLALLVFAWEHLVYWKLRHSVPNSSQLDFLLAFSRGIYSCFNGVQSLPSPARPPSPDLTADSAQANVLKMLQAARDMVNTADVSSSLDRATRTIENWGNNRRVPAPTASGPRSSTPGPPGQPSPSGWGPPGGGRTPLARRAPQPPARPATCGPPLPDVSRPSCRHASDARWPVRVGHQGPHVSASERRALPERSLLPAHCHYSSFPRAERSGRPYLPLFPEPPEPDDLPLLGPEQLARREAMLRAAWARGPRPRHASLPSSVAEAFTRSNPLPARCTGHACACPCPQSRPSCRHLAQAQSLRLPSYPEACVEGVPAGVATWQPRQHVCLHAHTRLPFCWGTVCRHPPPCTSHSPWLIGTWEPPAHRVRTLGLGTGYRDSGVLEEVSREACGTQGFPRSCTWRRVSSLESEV
Chain of Glutamate receptor 1 (P19490 whole entry, the tested form may be a part): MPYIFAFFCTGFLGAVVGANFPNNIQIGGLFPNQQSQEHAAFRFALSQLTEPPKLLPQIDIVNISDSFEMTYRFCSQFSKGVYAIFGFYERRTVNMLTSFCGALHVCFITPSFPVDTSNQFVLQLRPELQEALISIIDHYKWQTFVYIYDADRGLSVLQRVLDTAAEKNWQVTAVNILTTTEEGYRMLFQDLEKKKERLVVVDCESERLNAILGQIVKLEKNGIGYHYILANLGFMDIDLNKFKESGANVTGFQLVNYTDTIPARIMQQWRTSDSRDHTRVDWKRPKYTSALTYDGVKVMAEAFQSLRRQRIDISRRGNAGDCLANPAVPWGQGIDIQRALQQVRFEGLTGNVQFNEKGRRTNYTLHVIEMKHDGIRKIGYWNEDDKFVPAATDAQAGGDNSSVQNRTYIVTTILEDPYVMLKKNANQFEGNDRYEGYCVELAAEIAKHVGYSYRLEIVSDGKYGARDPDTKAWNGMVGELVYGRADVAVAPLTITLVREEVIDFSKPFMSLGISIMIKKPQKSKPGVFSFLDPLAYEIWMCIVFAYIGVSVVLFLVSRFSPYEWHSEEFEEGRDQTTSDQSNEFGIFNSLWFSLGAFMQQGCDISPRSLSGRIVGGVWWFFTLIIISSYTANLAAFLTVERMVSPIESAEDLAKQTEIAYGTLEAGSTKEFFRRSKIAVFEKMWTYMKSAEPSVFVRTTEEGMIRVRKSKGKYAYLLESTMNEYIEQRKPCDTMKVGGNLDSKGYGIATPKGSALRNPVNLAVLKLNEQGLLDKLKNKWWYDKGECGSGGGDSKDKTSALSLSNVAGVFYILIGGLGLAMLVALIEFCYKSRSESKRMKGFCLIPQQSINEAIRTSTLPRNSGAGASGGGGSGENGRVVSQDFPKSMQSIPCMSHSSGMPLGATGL
Chain of Glutamate NMDA receptor; Grin1/Grin2a (Q00959 whole entry, other chains not shown): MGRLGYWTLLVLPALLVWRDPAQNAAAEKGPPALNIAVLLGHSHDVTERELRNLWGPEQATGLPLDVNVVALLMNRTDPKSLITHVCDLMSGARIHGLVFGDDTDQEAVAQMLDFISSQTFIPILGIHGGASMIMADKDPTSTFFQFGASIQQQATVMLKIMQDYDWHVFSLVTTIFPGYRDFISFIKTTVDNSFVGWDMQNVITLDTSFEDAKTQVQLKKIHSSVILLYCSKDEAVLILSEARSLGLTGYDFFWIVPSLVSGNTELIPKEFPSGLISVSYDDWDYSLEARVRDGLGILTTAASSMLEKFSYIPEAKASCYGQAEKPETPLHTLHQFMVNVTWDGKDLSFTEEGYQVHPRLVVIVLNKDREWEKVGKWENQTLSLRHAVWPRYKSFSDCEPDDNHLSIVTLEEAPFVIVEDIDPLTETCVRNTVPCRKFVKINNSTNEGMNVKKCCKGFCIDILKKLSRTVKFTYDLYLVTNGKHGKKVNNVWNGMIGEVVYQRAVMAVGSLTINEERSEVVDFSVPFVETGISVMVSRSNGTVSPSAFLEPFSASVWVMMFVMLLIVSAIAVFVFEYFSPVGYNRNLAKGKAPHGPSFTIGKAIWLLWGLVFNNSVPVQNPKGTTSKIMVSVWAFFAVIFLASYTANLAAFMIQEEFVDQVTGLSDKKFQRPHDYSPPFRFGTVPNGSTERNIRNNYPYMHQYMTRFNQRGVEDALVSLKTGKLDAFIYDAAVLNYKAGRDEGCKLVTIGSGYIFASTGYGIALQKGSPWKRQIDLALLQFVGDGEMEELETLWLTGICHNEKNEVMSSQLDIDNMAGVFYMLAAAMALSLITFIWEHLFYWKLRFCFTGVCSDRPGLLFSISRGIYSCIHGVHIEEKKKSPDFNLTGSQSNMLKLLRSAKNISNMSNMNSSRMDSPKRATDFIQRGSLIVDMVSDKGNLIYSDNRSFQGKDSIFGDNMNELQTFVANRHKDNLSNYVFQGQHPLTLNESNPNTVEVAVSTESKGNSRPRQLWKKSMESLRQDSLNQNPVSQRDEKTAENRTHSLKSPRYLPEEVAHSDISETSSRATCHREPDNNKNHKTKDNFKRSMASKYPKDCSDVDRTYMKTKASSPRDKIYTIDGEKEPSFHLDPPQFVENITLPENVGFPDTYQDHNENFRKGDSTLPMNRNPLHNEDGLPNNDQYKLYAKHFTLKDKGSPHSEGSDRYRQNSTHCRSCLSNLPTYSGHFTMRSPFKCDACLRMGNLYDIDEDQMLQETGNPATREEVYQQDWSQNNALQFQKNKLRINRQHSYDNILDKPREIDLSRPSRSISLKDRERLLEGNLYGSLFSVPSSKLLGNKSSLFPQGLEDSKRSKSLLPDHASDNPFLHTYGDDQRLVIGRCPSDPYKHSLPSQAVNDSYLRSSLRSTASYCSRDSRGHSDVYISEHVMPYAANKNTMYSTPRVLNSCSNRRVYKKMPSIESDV
Chain of Ionotropic glutamate receptor NMDA 1/2D (Q62645 whole entry, other chains not shown): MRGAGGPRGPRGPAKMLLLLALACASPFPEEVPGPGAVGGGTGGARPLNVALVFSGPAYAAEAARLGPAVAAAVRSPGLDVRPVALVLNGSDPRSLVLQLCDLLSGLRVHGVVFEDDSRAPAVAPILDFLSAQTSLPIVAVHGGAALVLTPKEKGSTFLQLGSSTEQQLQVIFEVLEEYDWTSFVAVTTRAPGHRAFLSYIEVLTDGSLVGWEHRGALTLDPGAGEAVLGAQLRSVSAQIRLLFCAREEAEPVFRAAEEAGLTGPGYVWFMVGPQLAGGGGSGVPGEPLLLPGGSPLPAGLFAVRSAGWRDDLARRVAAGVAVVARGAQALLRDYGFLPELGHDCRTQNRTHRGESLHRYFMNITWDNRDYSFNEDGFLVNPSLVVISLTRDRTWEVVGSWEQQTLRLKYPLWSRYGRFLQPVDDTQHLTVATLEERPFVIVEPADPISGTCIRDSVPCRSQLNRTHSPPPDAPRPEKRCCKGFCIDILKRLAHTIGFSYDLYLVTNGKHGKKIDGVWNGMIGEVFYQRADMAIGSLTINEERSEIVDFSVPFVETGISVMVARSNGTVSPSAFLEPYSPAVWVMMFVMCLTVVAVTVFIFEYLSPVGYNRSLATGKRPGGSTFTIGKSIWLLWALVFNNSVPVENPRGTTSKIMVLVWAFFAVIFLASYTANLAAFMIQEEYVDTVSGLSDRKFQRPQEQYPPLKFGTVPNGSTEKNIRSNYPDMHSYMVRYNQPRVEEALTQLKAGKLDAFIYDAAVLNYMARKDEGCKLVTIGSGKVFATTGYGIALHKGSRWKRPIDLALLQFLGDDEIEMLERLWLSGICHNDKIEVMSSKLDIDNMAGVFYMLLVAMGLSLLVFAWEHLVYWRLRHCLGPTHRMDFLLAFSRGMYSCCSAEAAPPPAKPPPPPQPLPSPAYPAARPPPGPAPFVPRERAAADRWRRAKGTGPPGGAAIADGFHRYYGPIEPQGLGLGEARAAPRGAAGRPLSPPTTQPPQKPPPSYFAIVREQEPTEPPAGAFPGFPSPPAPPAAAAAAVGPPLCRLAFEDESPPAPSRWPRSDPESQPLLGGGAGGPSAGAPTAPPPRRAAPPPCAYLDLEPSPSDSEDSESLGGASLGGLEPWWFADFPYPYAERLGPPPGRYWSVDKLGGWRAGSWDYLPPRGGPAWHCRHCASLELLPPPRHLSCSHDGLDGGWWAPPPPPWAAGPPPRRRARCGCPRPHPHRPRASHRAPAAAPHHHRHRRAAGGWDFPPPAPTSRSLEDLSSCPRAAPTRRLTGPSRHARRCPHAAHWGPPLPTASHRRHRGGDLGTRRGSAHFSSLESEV

With `Cc1ccc2nc(/C=C/c3ccccc3)n(-c3ccc(C(=O)O)cc3)c(=O)c2c1`, the IC50 (commonly the midpoint of a concentration-inhibition curve) came to 26 µM in experiment [1]; 22 µM in experiment [2]; 21 µM on Glutamate receptor 1; 39 µM in experiment [5]; 25 µM in experiment [6]. Also, the Ratio IC50 in the experiment listed under Rattus norvegicus [3] came to 1; in the experiment filed under Rattus norvegicus [4], 2.
As to `CC(C)c1ccc2nc(/C=C/c3cccc([N+](=O)[O-])c3)n(-c3ccc(C(=O)O)cc3)c(=O)c2c1`, the IC50 was 7 µM in experiment [1]; 6 µM in experiment [2]; 200 µM on Glutamate receptor 1; 101 µM in experiment [5]; 98 µM in experiment [6]. Also, the figures for the Ratio IC50 in the experiment filed under Rattus norvegicus [3] and in the experiment listed under Rattus norvegicus [4] were 29 and 14, respectively.
On to `COC(=O)c1cccc(/C=C/c2nc3ccc(OC)cc3c(=O)n2-c2ccc(C(=O)O)cc2)c1`, for which the IC50 was determined as 6 µM in experiment [1]; 15 µM in experiment [2]; 41 µM at Glutamate receptor 1; 80 µM in experiment [5]; 39 µM in experiment [6]. For the same compound, the Ratio IC50 in the experiment listed under Rattus norvegicus [3] is 7; in the experiment filed under Rattus norvegicus [4], 13.
Turning to `O=C(O)c1ccc(-n2c(/C=C/c3cccc([N+](=O)[O-])c3)nc3ccc(O)cc3c2=O)cc1`, the IC50 in experiment [1] is 10 µM; in experiment [2], 43 µM; on Glutamate receptor 1, 96 µM; in experiment [5], 237 µM; in experiment [6], greater than 300 µM. Moreover, the figures for the Ratio IC50 in the experiment listed under Rattus norvegicus [3] and in the experiment listed under Rattus norvegicus [4] were 10 and 24, respectively.
For the compound `COC(=O)c1ccc(-n2c(/C=C/c3cccc([N+](=O)[O-])c3)nc3ccc(OC)cc3c2=O)cc1`, the IC50 in experiment [1] worked out at 38 µM; in experiment [2] it was 39 µM; on Glutamate receptor 1 it was 138 µM; in experiment [5], 218 µM; in experiment [6] it was 46 µM. The values for the Ratio IC50 in the experiment listed under Rattus norvegicus [3] and in the experiment listed under Rattus norvegicus [4] were 4 and 6, respectively.
Turning to `COc1ccc2nc(/C=C/c3cccc([N+](=O)[O-])c3)n(-c3cccc(C(=O)O)c3)c(=O)c2c1`, the IC50 in experiment [1] is 13 µM; in experiment [2], 24 µM; at Glutamate receptor 1 it was 289 µM; in experiment [5], 208 µM; in experiment [6] it was greater than 300 µM. Moreover, the Ratio IC50 in the experiment listed under Rattus norvegicus [3] was determined as 22; in the experiment listed under Rattus norvegicus [4], 16.
For the compound `O=C(O)c1ccc(-n2c(/C=C/c3cccc([N+](=O)[O-])c3)nc3ccc(I)cc3c2=O)cc1`, the IC50 in experiment [1] was 0.6 µM; in experiment [2], 1 µM; at Glutamate receptor 1 it was 31 µM; in experiment [5], 18 µM; in experiment [6], 6 µM. Besides, the Ratio IC50 in the experiment listed under Rattus norvegicus [3] was found to be 52; in the experiment filed under Rattus norvegicus [4], 18.
`O=C(O)c1ccc(-n2c(/C=C/c3ccc(OC(F)F)cc3)nc3ccccc3c2=O)cc1`: the IC50 in experiment [1] was determined as 22 µM; in experiment [2] it was 33 µM; at Glutamate receptor 1 it was 208 µM; in experiment [5] it was 73 µM; in experiment [6] it was 89 µM. Moreover, the Ratio IC50 was 9 in the experiment filed under Rattus norvegicus [3] and 3 in the experiment filed under Rattus norvegicus [4].
As to `CCCc1ccc2nc(/C=C/c3cccc([N+](=O)[O-])c3)n(-c3ccc(C(=O)O)cc3)c(=O)c2c1`, the IC50 worked out at 4 µM in experiment [1]; 3 µM in experiment [2]; 50 µM at Glutamate receptor 1; 28 µM in experiment [5]; 18 µM in experiment [6]. The Ratio IC50 in the experiment listed under Rattus norvegicus [3] came out at 13; in the experiment filed under Rattus norvegicus [4], 7.
As for `COc1ccccc1-n1c(/C=C/c2cccnc2)nc2ccc(I)cc2c1=O`, the IC50 was 3 µM in experiment [1]; 3 µM in experiment [2]; 199 µM at Glutamate receptor 1; 31 µM in experiment [5]; 30 µM in experiment [6]. In addition, the Ratio IC50 in the experiment filed under Rattus norvegicus [3] came to 66; in the experiment filed under Rattus norvegicus [4], 10.
On to `Cc1ccccc1-n1c(/C=C/c2cccnc2)nc2ccc(I)cc2c1=O`, for which the IC50 is 25 µM in experiment [1]; 70 µM in experiment [2]; 83 µM on Glutamate receptor 1; greater than 300 µM in experiment [5]; 156 µM in experiment [6]. For the same compound, the values for the Ratio IC50 in the experiment filed under Rattus norvegicus [3] and in the experiment filed under Rattus norvegicus [4] were 3 and greater than 12, respectively.
Regarding `O=c1c2cc(I)ccc2nc(/C=C/c2cccnc2)n1-c1ccccc1[N+](=O)[O-]`, the IC50 in experiment [1] is 5 µM; in experiment [2], 19 µM; on Glutamate receptor 1, greater than 300 µM; in experiment [5] it was 206 µM; in experiment [6] it was 105 µM. Moreover, the Ratio IC50 in the experiment listed under Rattus norvegicus [3] stood at 60; in the experiment listed under Rattus norvegicus [4], 41.
For `O=C(O)c1ccc(-n2c(/C=C/c3cccc([N+](=O)[O-])c3)nc3ccc(-c4ccccc4)cc3c2=O)cc1`, the IC50 was 2 µM in experiment [1]; 2 µM in experiment [2]; 5 µM at Glutamate receptor 1; 11 µM in experiment [5]; 3 µM in experiment [6]. Moreover, the Ratio IC50 in the experiment listed under Rattus norvegicus [3] is 3; in the experiment filed under Rattus norvegicus [4], 6.
As for `O=C(O)c1cccc(-n2c(/C=C/c3cccnc3)nc3ccc(I)cc3c2=O)c1`, the IC50 in experiment [1] was 4 µM; in experiment [2] it was 7 µM; at Glutamate receptor 1, 64 µM; in experiment [5] it was 45 µM; in experiment [6], 49 µM. The Ratio IC50 was found to be 16 in the experiment filed under Rattus norvegicus [3] and 11 in the experiment listed under Rattus norvegicus [4].
With `O=C(O)c1ccc(-n2c(/C=C/c3ccc(N4CCOCC4)cc3)nc3ccccc3c2=O)cc1`, the IC50 in experiment [1] is 171 µM; in experiment [2], 284 µM; at Glutamate receptor 1, greater than 300 µM; in experiment [5] it was greater than 300 µM; in experiment [6], 122 µM. Besides, the Ratio IC50 in the experiment listed under Rattus norvegicus [3] and in the experiment listed under Rattus norvegicus [4] was 1 in each case.
Regarding `Cc1ccc2nc(/C=C/c3cccc([N+](=O)[O-])c3)n(-c3ccc(C(=O)O)cc3)c(=O)c2c1`, the half-maximal inhibitory concentration (IC50) in experiment [1] amounted to 2 µM; in experiment [2], 5 µM; on Glutamate receptor 1, 27 µM; in experiment [5], 12 µM; in experiment [6], 15 µM. The Ratio IC50 in the experiment filed under Rattus norvegicus [3] stood at 14; in the experiment filed under Rattus norvegicus [4], 6.
On to `CSc1ccc(/C=C/c2nc3ccccc3c(=O)n2-c2ccc(C(=O)O)cc2)cc1`, for which the half-inhibitory concentration (IC50) came out at 22 µM in experiment [1]; 42 µM in experiment [2]; 244 µM at Glutamate receptor 1; 211 µM in experiment [5]; 79 µM in experiment [6]. Besides, the Ratio IC50 was 11 in the experiment listed under Rattus norvegicus [3] and 10 in the experiment listed under Rattus norvegicus [4].
For the compound `O=C(O)c1cccc(-n2c(/C=C/c3cccc([N+](=O)[O-])c3)nc3ccc(I)cc3c2=O)c1`, the half-maximal inhibitory concentration (IC50) in experiment [1] stood at 1 µM; in experiment [2], 2 µM; on Glutamate receptor 1, 21 µM; in experiment [5], 8 µM; in experiment [6], 11 µM. Further, the Ratio IC50 came out at 21 in the experiment filed under Rattus norvegicus [3] and 8 in the experiment listed under Rattus norvegicus [4].
Turning to `O=C(O)c1ccc(-n2c(/C=C/c3cccc4ccccc34)nc3ccccc3c2=O)cc1`, the IC50 came out at 6 µM in experiment [1]; 22 µM in experiment [2]; 82 µM on Glutamate receptor 1; 25 µM in experiment [5]; 68 µM in experiment [6]. In addition, the figures for the Ratio IC50 in the experiment listed under Rattus norvegicus [3] and in the experiment filed under Rattus norvegicus [4] were 14 and 4, respectively.
Take `O=C(O)c1ccc(-n2c(/C=C/c3cccc([N+](=O)[O-])c3)nc3ccc(/C=C/c4ccccc4)cc3c2=O)cc1`: the IC50 in experiment [1] was 4 µM; in experiment [2] it was 4 µM; at Glutamate receptor 1, 131 µM; in experiment [5] it was 19 µM; in experiment [6], 30 µM. Also, the Ratio IC50 in the experiment listed under Rattus norvegicus [3] stood at 33; in the experiment filed under Rattus norvegicus [4] it was 5.
On to `O=c1c2cc(I)ccc2nc(/C=C/c2cccnc2)n1-c1ccccc1`, for which the IC50 in experiment [1] was 108 µM; in experiment [2], greater than 300 µM; at Glutamate receptor 1, greater than 300 µM; in experiment [5] it was 132 µM; in experiment [6] it was greater than 300 µM. Further, the Ratio IC50 in the experiment filed under Rattus norvegicus [3] worked out at 3; in the experiment listed under Rattus norvegicus [4], 1.
On to `O=C(O)c1ccc(-n2c(/C=C/c3cccc([N+](=O)[O-])c3)nc3c(Cl)cccc3c2=O)cc1`, for which the concentration for half-maximal inhibition (IC50) in experiment [1] turned out to be 9 µM; in experiment [2] it was 12 µM; on Glutamate receptor 1, 87 µM; in experiment [5], 56 µM; in experiment [6] it was 243 µM. In addition, the Ratio IC50 was 10 in the experiment listed under Rattus norvegicus [3] and 6 in the experiment filed under Rattus norvegicus [4].
Consider `COc1ccc2cc(/C=C/c3nc4ccccc4c(=O)n3-c3ccc(C(=O)O)cc3)ccc2c1`, for which the IC50 is 11 µM in experiment [1]; 20 µM in experiment [2]; 103 µM on Glutamate receptor 1; 63 µM in experiment [5]; 36 µM in experiment [6]. In addition, the Ratio IC50 came to 9 in the experiment listed under Rattus norvegicus [3] and 6 in the experiment filed under Rattus norvegicus [4].

Source of the values: ChEMBL document CHEMBL1212913, “Quinazolin-4-one derivatives: A novel class of noncompetitive NR2C/D subunit-selective N-methyl-D-aspartate receptor antagonists” (J Med Chem, 2010).
